Here are results for two compounds from ChEMBL document CHEMBL2407028, “Discovery of novel oxazolidinedione derivatives as potent and selective mineralocorticoid receptor antagonists” (Bioorg Med Chem Lett, 2013).

The target of one series is T1, Glucocorticoid receptor (Homo sapiens, UniProt P04150).
T1 sequence (P04150 whole entry): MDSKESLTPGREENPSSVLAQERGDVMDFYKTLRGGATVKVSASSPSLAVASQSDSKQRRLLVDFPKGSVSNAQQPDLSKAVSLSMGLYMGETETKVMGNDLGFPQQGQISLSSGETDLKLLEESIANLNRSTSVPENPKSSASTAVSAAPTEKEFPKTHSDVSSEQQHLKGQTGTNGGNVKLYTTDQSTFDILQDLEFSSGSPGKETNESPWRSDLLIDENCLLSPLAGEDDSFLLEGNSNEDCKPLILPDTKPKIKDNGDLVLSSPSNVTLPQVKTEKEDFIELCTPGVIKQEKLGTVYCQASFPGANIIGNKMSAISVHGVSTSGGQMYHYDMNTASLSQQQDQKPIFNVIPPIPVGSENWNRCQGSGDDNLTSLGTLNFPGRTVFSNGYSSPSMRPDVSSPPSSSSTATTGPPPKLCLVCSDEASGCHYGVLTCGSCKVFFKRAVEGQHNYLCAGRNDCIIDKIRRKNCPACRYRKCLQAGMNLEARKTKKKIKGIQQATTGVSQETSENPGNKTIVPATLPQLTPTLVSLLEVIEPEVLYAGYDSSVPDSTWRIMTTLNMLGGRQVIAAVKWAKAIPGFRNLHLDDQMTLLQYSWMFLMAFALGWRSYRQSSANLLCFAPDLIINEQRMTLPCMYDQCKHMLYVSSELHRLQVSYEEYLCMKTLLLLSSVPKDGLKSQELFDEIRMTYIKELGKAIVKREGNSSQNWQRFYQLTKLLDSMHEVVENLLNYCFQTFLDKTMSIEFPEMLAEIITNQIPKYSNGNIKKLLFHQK
Description: Agonist activity at glucocorticoid receptor (unknown origin) by NH Pro assay.

The next series has as its target T2, Progesterone receptor (Homo sapiens, UniProt P06401).
T2 sequence (P06401 whole entry): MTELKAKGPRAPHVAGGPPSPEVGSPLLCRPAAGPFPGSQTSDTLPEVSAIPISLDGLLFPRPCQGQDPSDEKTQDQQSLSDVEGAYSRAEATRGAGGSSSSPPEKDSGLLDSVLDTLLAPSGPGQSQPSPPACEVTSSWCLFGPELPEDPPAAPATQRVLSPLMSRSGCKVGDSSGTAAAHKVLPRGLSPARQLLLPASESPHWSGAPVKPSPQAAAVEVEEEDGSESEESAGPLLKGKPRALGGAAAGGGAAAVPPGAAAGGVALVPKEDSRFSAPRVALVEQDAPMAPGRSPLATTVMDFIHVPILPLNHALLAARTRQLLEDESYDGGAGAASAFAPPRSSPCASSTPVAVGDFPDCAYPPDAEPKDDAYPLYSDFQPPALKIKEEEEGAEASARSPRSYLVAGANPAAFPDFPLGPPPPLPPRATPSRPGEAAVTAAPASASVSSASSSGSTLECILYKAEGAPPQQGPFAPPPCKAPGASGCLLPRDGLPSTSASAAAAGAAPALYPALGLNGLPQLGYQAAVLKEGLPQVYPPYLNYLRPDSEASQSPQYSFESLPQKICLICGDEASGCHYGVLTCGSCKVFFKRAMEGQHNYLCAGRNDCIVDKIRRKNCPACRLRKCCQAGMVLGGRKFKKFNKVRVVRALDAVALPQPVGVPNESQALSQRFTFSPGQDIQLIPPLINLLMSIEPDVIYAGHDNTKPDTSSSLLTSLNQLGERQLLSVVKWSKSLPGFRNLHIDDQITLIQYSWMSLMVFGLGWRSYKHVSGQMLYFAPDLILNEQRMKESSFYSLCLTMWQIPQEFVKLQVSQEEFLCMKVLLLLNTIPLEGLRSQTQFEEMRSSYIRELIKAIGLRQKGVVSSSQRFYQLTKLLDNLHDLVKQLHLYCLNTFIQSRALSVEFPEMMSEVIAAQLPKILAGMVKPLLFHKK
Description: Antagonist activity at progesterone receptor beta (unknown origin) by NH Pro assay.

The subject of the next series is Rattus norvegicus. Kind of series: Dose normalized AUC in rat at 1 mg/kg, iv. In kind it is ADME, organism-based. Also noted: dose 1 mg/kg, route intravenous. The settings on record: in vivo. The essentials:
(§1)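 Rats dosed at 1 mg/kg iv (n = 2) or 1 mg/kg po (n = 3), formulated at 1 mg/mL in PEG 200:water (70:30). Blood concentrations measured by LC/MS/MS after protein precipitation with acetonitrile.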

For another series, the target named is T3, Androgen receptor (Homo sapiens, UniProt P10275).
T3 sequence (P10275 whole entry): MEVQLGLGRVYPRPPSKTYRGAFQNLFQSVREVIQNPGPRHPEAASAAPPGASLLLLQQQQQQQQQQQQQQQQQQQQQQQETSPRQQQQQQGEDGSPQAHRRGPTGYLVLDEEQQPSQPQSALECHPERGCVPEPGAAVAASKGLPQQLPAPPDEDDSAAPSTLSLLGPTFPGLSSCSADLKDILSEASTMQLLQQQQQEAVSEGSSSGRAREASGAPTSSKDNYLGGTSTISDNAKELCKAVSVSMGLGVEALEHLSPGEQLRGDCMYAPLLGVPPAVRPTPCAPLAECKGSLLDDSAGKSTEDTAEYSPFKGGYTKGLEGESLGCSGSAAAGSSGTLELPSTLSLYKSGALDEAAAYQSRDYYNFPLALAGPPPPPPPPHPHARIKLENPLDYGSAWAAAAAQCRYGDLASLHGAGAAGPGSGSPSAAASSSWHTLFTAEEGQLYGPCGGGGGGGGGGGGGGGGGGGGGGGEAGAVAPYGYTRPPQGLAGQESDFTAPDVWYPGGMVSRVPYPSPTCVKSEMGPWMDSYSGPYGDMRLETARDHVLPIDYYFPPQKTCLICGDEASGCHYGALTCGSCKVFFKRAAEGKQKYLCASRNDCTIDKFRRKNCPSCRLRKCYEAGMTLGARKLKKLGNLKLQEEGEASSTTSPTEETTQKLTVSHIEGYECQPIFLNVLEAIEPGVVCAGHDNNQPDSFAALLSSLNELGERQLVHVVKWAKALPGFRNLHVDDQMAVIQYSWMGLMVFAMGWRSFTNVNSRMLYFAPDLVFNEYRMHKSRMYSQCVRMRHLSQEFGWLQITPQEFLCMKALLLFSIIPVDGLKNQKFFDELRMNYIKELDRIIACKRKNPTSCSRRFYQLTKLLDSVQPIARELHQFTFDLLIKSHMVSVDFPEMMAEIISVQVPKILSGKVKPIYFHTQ
Kind of series: Antagonist activity at androgen receptor (unknown origin) by NH Pro assay.

A short description of series [1]: Oral bioavailability in rat at 1 mg/kg. In kind it is ADME, organism-based. The settings on record: in vivo. The essentials: as §1
Another series addresses Estrogen receptor beta (Homo sapiens, UniProt Q92731). Description: Antagonist activity at estrogen receptor beta (unknown origin) by NH Pro assay.
A short description of series [2]: Cmax in rat at 1 mg/kg, iv and 1 mg/lg, po. In kind it is ADME, organism-based. Also noted: dose 1 mg/kg, route oral. Conditions: in vivo. The essentials: as §1

Chain of Estrogen receptor beta (Q92731 whole entry): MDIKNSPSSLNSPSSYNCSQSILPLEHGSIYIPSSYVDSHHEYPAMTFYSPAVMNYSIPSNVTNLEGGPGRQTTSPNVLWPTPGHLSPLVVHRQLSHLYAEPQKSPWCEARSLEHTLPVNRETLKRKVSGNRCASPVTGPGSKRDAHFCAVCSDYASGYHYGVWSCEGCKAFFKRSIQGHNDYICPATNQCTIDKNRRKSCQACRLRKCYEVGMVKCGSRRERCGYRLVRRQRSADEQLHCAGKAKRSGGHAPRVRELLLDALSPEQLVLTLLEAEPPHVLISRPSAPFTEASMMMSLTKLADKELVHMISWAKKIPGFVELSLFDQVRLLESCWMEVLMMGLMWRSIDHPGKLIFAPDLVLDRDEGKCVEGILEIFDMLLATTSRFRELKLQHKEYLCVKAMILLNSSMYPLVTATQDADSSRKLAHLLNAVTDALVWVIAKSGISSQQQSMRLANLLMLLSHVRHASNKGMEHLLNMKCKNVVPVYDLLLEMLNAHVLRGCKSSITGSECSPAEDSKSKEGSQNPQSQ

With `C[C@H](c1ccc(F)cc1)N1C(=O)O[C@](Cc2ccc(F)cc2)(C(=O)NCc2ccc(Cl)c(Cl)c2)C1=O`, at Glucocorticoid receptor, the EC50 was > 20 µM. Moreover, the IC50 against Progesterone receptor was 3.6 µM; against Androgen receptor it was > 20 µM; on Estrogen receptor beta it was 15 µM. In the series with Rattus norvegicus, this compound showed an AUC/dose of 0.46 µM·kg·h/mg. The compound also yielded a bioavailability in series [1] of 63%. The same compound gave a Cmax in series [2] of 120 nM.
`COc1cc(CNC(=O)[C@@]2(Cc3ccccc3)OC(=O)N([C@@H]3CCc4ccccc43)C2=O)cc(OC)c1`: on Glucocorticoid receptor, the EC50 was > 20 µM. In addition, the IC50 came to 8.1 µM at Progesterone receptor, 12 µM against Androgen receptor and 15 µM against Estrogen receptor beta. This compound returned an AUC/dose in the series with Rattus norvegicus of 0.89 µM·kg·h/mg. In series [1], the bioavailability was found to be 28%. For the same compound, the Cmax in series [2] was 98 nM.
